The record followed here is ChEMBL document CHEMBL5137045, “Discovery of 2-(furan-2-ylmethylene)hydrazine-1-carbothioamide derivatives as novel inhibitors of SARS-CoV-2 main protease” (Eur J Med Chem, 2022).

Structures are written as SMILES. pIC50: −log10 of the molar value. A value given as a limit tells only on which side of the number the result lay.

One experiment deals with Replicase polyprotein 1ab (Severe acute respiratory syndrome coronavirus 2, UniProt P0DTD1). In words: Inhibition of SARS CoV-2 main protease using DABCYL-KTSAVLQSGFRKM-E(EDANS)-NH2 as substrate preincubated for 30 mins followed by substrate addition and measured after 20 mins.
Conditions: not given
With `NC(=S)N/N=C/c1ccc(-c2ccc(Cl)c(C(=O)O)c2)o1`, the pIC50 (in general, the IC50 on a negative log10 scale, so that one unit is a factor of ten) was 4.60.
On the same count and under the same terms, with `NC(=S)N/N=C/c1cc(-c2ccc(C(=O)O)cc2)co1` the figure was 4.61; with `NC(=S)N/N=C/c1ccc(-c2ccc(F)nc2)o1`, 5.06; with `NC(=S)N/N=C/c1ccc(-c2ccc(C(=O)O)c(Cl)c2)o1`, 4.49.
As to `NC(=S)N/N=C/c1ccc(-c2ccc(C(=O)O)cc2)o1`, the negative logarithm of the IC50 (pIC50) is 4.76.
Still for that read-out and setting: with `NC(=S)N/N=C/c1ccc(-c2cnc3ccccc3c2)o1` the figure was 4.99.
Still for that read-out and setting: as for `NC(=S)N/N=C/c1cccc(-c2ccc(C(=O)O)cc2)c1`, the figure is 5.26.

Another experiment concerns the target Replicase polyprotein 1ab (Severe acute respiratory syndrome coronavirus 2) (UniProt P0DTD1). In words: Inhibition of SARS CoV-2 main protease at 50 uM using DABCYL-KTSAVLQSGFRKM-E(EDANS)-NH2 as substrate preincubated for 30 mins followed by substrate addition and measured after 20 mins relative to control. The following applies: time 50.0 min. Summed up:
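FRET protease assay in 40 mM PBS, 100 mM NaCl, 1 mM EDTA, 0.1% Triton, pH 7.3. M^pro (0.5 μM) was preincubated with inhibitor 30 min at room temperature, then 20 μM substrate was added. Cleavage fluorescence (ex 360/em 460 nm) was read for 20 min. This covers preliminary screening and IC50; IC50 from Hill1 fit.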
In the case of `NC(=S)N/N=C/c1ccc(-c2ccc(Cl)c(C(=O)O)c2)o1`, the inhibition (in general, the share of the control response that was lost under treatment) worked out at 93.6%.
Molecule `NC(=S)N/N=C/c1cc(-c2ccc(C(=O)O)cc2)co1` gave an inhibition of 90.9%.
The same measure, in the same setting: with `NC(=S)N/N=C/c1ccc(-c2ccc(F)nc2)o1` the figure was 97.4%; with `NC(=S)N/N=C/c1ccc(-c2ccc(C(=O)O)c(Cl)c2)o1`, 89%; with `NC(=S)N/N=C/c1ccc(-c2ccc(C(=O)O)cc2)o1`, 89.4%.
In turn, `NC(=S)N/N=C/c1ccc(-c2cnc3ccccc3c2)o1` showed an inhibition of 88.9%.
Still for that read-out and setting: as for `NC(=S)N/N=C/c1cccc(-c2ccc(C(=O)O)cc2)c1`, the figure is 99.2%; as for `COc1ccc(-c2ccc(/C=N/NC(=O)Cn3c(-c4nonc4N)nc4ccccc43)o2)c([N+](=O)[O-])c1`, < 20%.
Same read-out and setting: as for `Cc1c(NC(=S)N/N=C/c2ccccc2[N+](=O)[O-])c(=O)n(-c2ccccc2)n1C`, the figure is < 20%.
Same read-out and setting: as for `CCNC(S)=Nc1c(C)n(C)n(-c2ccccc2)c1=O`, the figure is < 20%; as for `CC1=NN(c2ccc(C)c(Cl)c2)C(=O)/C1=C\c1ccc(-c2ccc(C(=O)O)cc2)o1`, < 20%; as for `Cc1cccc(NC(=O)CN2C(=O)N/C(=C\c3ccc(-c4cccc(C(=O)O)c4)o3)C2=O)c1`, 24.2%.
Take `COc1cccc(C(=O)NCC(=O)N/N=C/c2ccc([N+](=O)[O-])o2)c1`: the inhibition was < 20%.
On the same count and under the same terms, as for `Cc1c(C(=O)N/N=C/c2ccc(-c3ccc(Cl)c(C(=O)O)c3)o2)sc(N)c1C#N`, the figure is 35.8%; as for `O=C(CSc1nnnn1-c1ccccc1)N/N=C/c1ccc(-c2ccccc2C(=O)O)o1`, 45.3%; as for `Cc1ccc(OCC(=O)N/N=C/c2ccc(-c3cc([N+](=O)[O-])ccc3Cl)o2)c(C)c1`, < 20%.
In turn, `C=CCNC(=S)N/N=C/c1ccc(-c2ccccc2[N+](=O)[O-])o1` returned an inhibition of 28.4%.
On the same count and under the same terms, with `Nc1nonc1C(=O)N/N=C/c1ccc(-c2cccc([N+](=O)[O-])c2)o1` the figure was 31.2%; with `Cc1c(NC(=S)NC(=O)COc2ccccc2)c(=O)n(-c2ccccc2)n1C`, < 20%.
On the same count and under the same terms, as for `Nc1nonc1-c1cc2ccccc2n1CC(=O)N/N=C/c1ccc(-c2cccc(C(=O)O)c2)o1`, the figure is < 20%; as for `O=[N+]([O-])c1cccc(-c2ccc(/C=N/NC(=S)NC3CCS(=O)(=O)C3)o2)c1` (stereo unspecified), 30.2%.
Molecule `C=CCNC(=S)N/N=C/c1ccc(-c2cc(C(=O)O)cc(C(=O)O)c2)o1` yielded an inhibition of 34.2%.
The same measure, in the same setting: with `NC(=S)N/N=C/c1ccc(-c2cccc3ccccc23)o1` the figure was 73.2%; with `O=C(O)c1cccc(-c2ccc(/C=N/NC(=O)C3COc4ccccc4O3)o2)c1` (stereo unspecified), 33.7%; with `O=C(O)c1cccc(-c2ccc(/C=N/Nc3nc(N4CCCC4)nc(N4CCCC4)n3)o2)c1`, < 20%.
The same measure, in the same setting: with `Cc1c(NC(=S)NC(=O)c2ccccc2)c(=O)n(-c2ccccc2)n1C` the figure was < 20%; with `Cc1c(NC(N)=S)c(=O)n(-c2ccccc2)n1C`, < 20%.
The molecule `O=C(Cn1c2ccccc2c(=O)c2ccccc21)N/N=C/c1ccc(-c2ccc(O)c(C(=O)O)c2)o1` came in with an inhibition of 54.5%.
The same measure, in the same setting: as for `Cc1c(NC(=S)N/N=C/C(Cl)=C/c2ccc([N+](=O)[O-])cc2)c(=O)n(-c2ccccc2)n1C`, the figure is 21.2%; as for `CC1=NN(c2cccc(C(=O)O)c2)C(=O)/C1=C\c1ccc(-c2cccc(C(=O)O)c2)o1`, 28.5%; as for `O=C(N/N=C/c1ccc([N+](=O)[O-])o1)c1ccc(O)cc1O`, < 20%.
Same read-out and setting: with `O=C(O)c1cccc(-c2ccc(/C=N/NC(=S)Nc3cccc(C(F)(F)F)c3)o2)c1` the figure was 43%; with `Cc1c(N=C(S)Nc2ccccc2)c(=O)n(-c2ccccc2)n1C`, < 20%.
Still for that read-out and setting: as for `COCc1c(Br)c(C)nc(OCC(=O)N/N=C/c2ccc(-c3cccc(C(=O)O)c3)o2)c1C#N`, the figure is 32.9%.
In turn, `Nc1nonc1-c1nc2ccccc2n1CC(=O)N/N=C/c1ccc(-c2ccccc2C(=O)O)o1` gave an inhibition of 41.7%.
In turn, `COCc1cc(C)nc(OCC(=O)N/N=C/c2ccc(-c3cccc(C(=O)O)c3)o2)c1C#N` showed an inhibition of 37.3%.
As to `Cc1cc(C(=O)O)ccc1-c1ccc(/C=N/NC(=S)NCc2ccccc2)o1`, the inhibition came out at 55.9%.
Still for that read-out and setting: with `O=C(CNc1ccc2ccccc2c1)N/N=C/c1ccc(-c2ccc([N+](=O)[O-])cc2)o1` the figure was 23%; with `Nc1nonc1-c1nc2ccccc2n1CC(=O)N/N=C/c1ccc(-c2cccc(C(F)(F)F)c2)o1`, 25.5%; with `O=C(O)c1cc(-c2ccc(/C=C3\NC(=O)N(Cc4ccccc4F)C3=O)o2)ccc1Cl`, 53.4%.
The same measure, in the same setting: as for `C/C(=N\NC(=S)Nc1c(C)n(C)n(-c2ccccc2)c1=O)c1cccc([N+](=O)[O-])c1`, the figure is < 20%.
Same read-out and setting: as for `CNC(=S)N/N=C/c1ccc(-c2cccc(C(=O)O)c2)o1`, the figure is 22.2%; as for `NC(=S)N/N=C/c1ccc(-c2ccc(C(=O)O)cc2)cc1`, 64%; as for `O=C(O)c1cc(-c2ccc(/C=N/Nc3nc4nonc4nc3Nc3ccc(Br)cc3)o2)ccc1O`, 45.9%.
In the case of `O=C(Cn1c2ccccc2c(=O)c2ccccc21)N/N=C/c1ccc(-c2ccc([N+](=O)[O-])cc2)o1`, the inhibition stood at 30%.
The same measure, in the same setting: with `CC1=CC2=NC(=O)/C(=C\c3ccc(-c4cccc(C(=O)O)c4)o3)C(=N)N2O1` the figure was < 20%.
Still for that read-out and setting: as for `O=C(N/N=C/c1ccc([N+](=O)[O-])o1)c1c[nH]c2ccccc12`, the figure is < 20%; as for `Cc1c(NC(=S)NC(=O)c2ccc(Cl)cc2)c(=O)n(-c2ccccc2)n1C`, < 20%; as for `COc1ccccc1OCC(=O)N/N=C/c1ccc(-c2cccc([N+](=O)[O-])c2)o1`, 24.2%.
On the same count and under the same terms, as for `O=C1NN(c2ccc(F)cc2)C(=O)/C1=C\c1ccc(-c2cccc(C(=O)O)c2)o1`, the figure is 33.8%; as for `O=C(COCc1ccccc1Cl)N/N=C/c1ccc(-c2ccc([N+](=O)[O-])cc2)o1`, 23.3%; as for `Cc1cccc(C)c1OCC(=O)N/N=C/c1ccc([N+](=O)[O-])o1`, < 20%.
`Cc1ccc(-c2ccc(/C=N/NC(=O)Cn3c4ccccc4c(=O)c4ccccc43)o2)cc1[N+](=O)[O-]`: the inhibition was found to be 55.4%.
The same measure, in the same setting: as for `O=C(N/N=C/c1ccc(-c2ccc([N+](=O)[O-])cc2)o1)/C(=C\c1ccccc1O)NC(=O)c1ccccc1`, the figure is 38.3%.
The same measure, in the same setting: with `Cc1c(NC(=S)N(C)CCC#N)c(=O)n(-c2ccccc2)n1C` the figure was < 20%; with `O=C1NC(=S)N/C1=C/c1ccc(-c2ccccc2C(=O)O)o1`, < 20%.
As to `Cc1cc(-c2ccc(/C=N/NC(=O)Cn3c(-c4nonc4N)nc4ccccc43)o2)ccc1[N+](=O)[O-]`, the inhibition is 42.9%.
Turning to `COc1c(C(=O)O)cccc1-c1ccc(/C=N/NC(N)=S)o1`, the inhibition amounted to 79.8%.
Still for that read-out and setting: as for `O=C(O)c1cccc(-c2ccc(/C=N/NC(=S)Nc3ccc(Cl)cc3)o2)c1`, the figure is 43.8%; as for `O=C(O)c1cccc(-c2ccc(/C=c3/sc4nc5ccccc5n4c3=O)o2)c1`, < 20%; as for `NC(=S)N/N=C/c1ccc(-c2ccc3ccccc3c2)o1`, 54.1%.
The same measure, in the same setting: as for `CSC1=NSC2=NC(=O)/C(=C\c3ccc(-c4cccc(C(=O)O)c4)o3)C(=N)N12`, the figure is < 20%; as for `Cc1cccc(C(=O)NC(=S)Nc2c(C)n(C)n(-c3ccccc3)c2=O)c1`, < 20%.
Still for that read-out and setting: with `O=C(O)c1ccc(-c2ccc(/C=N/NC(=S)NC3CCCCC3)o2)cc1` the figure was 37.3%; with `O=[N+]([O-])c1cccc(-c2ccc(/C=N/NC(=S)Nc3ccccc3)o2)c1`, < 20%; with `COCc1c(Br)c(C)nc(OCC(=O)N/N=C/c2ccc(-c3ccc(Cl)c(C(=O)O)c3)o2)c1C#N`, 38.3%.
In the case of `Cc1c(NC(=S)NC(=O)CC(C)C)c(=O)n(-c2ccccc2)n1C`, the inhibition was < 20%.
In the case of `O=C(O)c1cccc(-c2ccc(/C=N/n3cnc4sc5c(c4c3=O)CCCC5)o2)c1`, the inhibition was determined as 30%.
Same read-out and setting: with `COCc1cc(C)nc(OCC(=O)N/N=C/c2ccc(-c3ccc(C(=O)O)cc3)o2)c1C#N` the figure was 36.2%; with `O=C(O)c1ccc(-c2ccc(/C=N/NC(=S)Nc3cccc(C(F)(F)F)c3)o2)cc1`, 38.6%.
For `O=C(CNC(=O)c1ccccc1F)N/N=C/c1ccc([N+](=O)[O-])o1`, the inhibition is < 20%.
Still for that read-out and setting: as for `Cc1cc(-c2ccc(/C=N/NC(=O)Nc3ccccc3)o2)c(C)c([N+](=O)[O-])c1`, the figure is < 20%; as for `Cc1c(NC(=S)NC(=O)c2cccc(I)c2)c(=O)n(-c2ccccc2)n1C`, < 20%.
The same measure, in the same setting: as for `O=c1sn(-c2cccc3ccccc23)c(=O)n1Cc1ccccc1`, the figure is 98.6%; as for `N#Cc1c(/N=C/c2ccc(-c3ccc(Cl)c(C(=O)O)c3)o2)sc2c1CCCC2`, < 20%; as for `Cc1ccc(C(=O)NC(=S)Nc2c(C)n(C)n(-c3ccccc3)c2=O)cc1`, < 20%.
As for `Nc1nnnn1CC(=O)N/N=C/c1ccc(-c2ccccc2C(=O)O)o1`, the inhibition came to 34.5%.
For `N#C/C(=C\c1ccc(-c2cccc(C(=O)O)c2)o1)c1nc2ccccc2[nH]1`, the inhibition was < 20%.
The same measure, in the same setting: as for `O=C(Cn1c2ccccc2c(=O)c2ccccc21)N/N=C/c1ccc(-c2ccccc2)o1`, the figure is 21.3%.
